Data taken from ChEMBL document CHEMBL1140227, “Histone deacetylase inhibitors through click chemistry” (J Med Chem, 2008).

Key:
[1] = system: SK-MEL-2; assay: Growth inhibition of human SK-MEL-2 cells at 10 uM relative to control; assay type: functional; conditions: values are per cent of control
Procedure, shortened: (§1)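 Single-dose preliminary screen in the NCI human cancer cell line panel, run by the NIH. Percent inhibition of cell line growth was calculated by comparison with untreated samples.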

[2] = system: SK-MEL-28; assay: Growth inhibition of human SK-MEL-28 cells at 10 uM relative to control; assay type: functional; conditions: values are per cent of control; procedure, shortened: as §1
[3] = system: SK-MEL-5; assay: Growth inhibition of human SK-MEL-5 cells at 10 uM relative to control; assay type: functional; conditions: values are per cent of control; procedure, shortened: as §1
[4] = system: UACC-257; assay: Growth inhibition of human UACC257 cells at 10 uM relative to control; assay type: functional; conditions: values are per cent of control
Procedure, shortened: (§2)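 Single-dose NCI human tumour cell line screen, run by the NIH. Percent inhibition of cell line growth was calculated by comparison with untreated samples.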

[5] = system: UACC-62; assay: Growth inhibition of human UACC62 cells at 10 uM relative to control; assay type: functional; conditions: values are per cent of control; procedure, shortened: as §2
[6] = system: DU-145; assay: Growth inhibition of human DU145 cells at 10 uM relative to control; assay type: functional; conditions: values are per cent of control; procedure, shortened: as §1
[7] = system: PC-3; assay: Growth inhibition of human PC3 cells at 10 uM relative to control; assay type: functional; conditions: values are per cent of control; procedure, shortened: as §1
[8] = system: SF-268; assay: Growth inhibition of human SF268 cells at 10 uM relative to control; assay type: functional; conditions: values are per cent of control; procedure, shortened: as §1
[9] = system: SF-295; assay: Growth inhibition of human SF295 cells at 10 uM relative to control; assay type: functional; conditions: values are per cent of control; procedure, shortened: as §1
[10] = system: SF-539; assay: Growth inhibition of human SF539 cells at 10 uM relative to control; assay type: functional; conditions: values are per cent of control; procedure, shortened: as §1
[11] = system: SNB-19; assay: Growth inhibition of human SNB19 cells at 10 uM relative to control; assay type: functional; conditions: values are per cent of control; procedure, shortened: as §1
[12] = system: SNB-75; assay: Growth inhibition of human SNB75 cells at 10 uM relative to control; assay type: functional; conditions: values are per cent of control; procedure, shortened: as §2
[13] = system: U-251; assay: Growth inhibition of human U251 cells at 10 uM relative to control; assay type: functional; conditions: values are per cent of control; procedure, shortened: as §2
[14] = cells; assay type: functional; conditions: Homo sapiens, Cancer cell lines
[15] = cells; assay type: functional; conditions: Homo sapiens, Cancer cell lines; remark: listed apart in the source
[16] = system: Leukemia cell; assay: cells; assay type: functional; conditions: Homo sapiens
[17] = cells; assay type: functional; conditions: Homo sapiens, Cancer cell lines; remark: listed apart in the source
[18] = system: Melanoma cell; assay: cells; assay type: functional; conditions: Homo sapiens
[19] = cells; assay type: functional; conditions: Homo sapiens, Cancer cell lines; remark: listed apart in the source
[20] = system: RXF 393; assay: Growth inhibition of human […] cells; assay type: functional
[21] = system: TK-10; assay: Growth inhibition of human TK10 cells; assay type: functional
Procedure, shortened: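 NCI five-dose screen, run by the NIH. Each drug was tested at five concentrations alongside a control, using two microtiter plates per cell line. SAHA was included as the standard.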

[22] = cells; assay type: functional; conditions: Homo sapiens, Cancer cell lines; remark: listed apart in the source
[23] = molecular target: Histone deacetylase 1 (Homo sapiens, UniProt Q13547); assay: Inhibition of human HDAC1
Sequence of Histone deacetylase 1 (Q13547 whole entry): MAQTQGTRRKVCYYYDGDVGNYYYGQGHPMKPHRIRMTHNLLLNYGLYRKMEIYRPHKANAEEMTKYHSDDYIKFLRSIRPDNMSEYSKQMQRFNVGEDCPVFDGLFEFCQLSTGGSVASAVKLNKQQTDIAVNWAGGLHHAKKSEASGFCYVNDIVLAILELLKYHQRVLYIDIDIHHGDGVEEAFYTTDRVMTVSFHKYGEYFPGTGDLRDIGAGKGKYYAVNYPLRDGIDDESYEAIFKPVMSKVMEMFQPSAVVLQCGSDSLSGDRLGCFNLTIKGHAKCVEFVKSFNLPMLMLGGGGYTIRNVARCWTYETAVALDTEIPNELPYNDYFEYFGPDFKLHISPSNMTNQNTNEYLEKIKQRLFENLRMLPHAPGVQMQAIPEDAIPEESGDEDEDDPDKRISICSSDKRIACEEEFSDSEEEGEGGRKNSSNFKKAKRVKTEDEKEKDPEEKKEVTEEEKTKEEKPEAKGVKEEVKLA

[24] = system: A549; assay: Growth inhibition of human A549 cells at 10 uM relative to control; assay type: functional; conditions: values are per cent of control; procedure, shortened: as §1
[25] = system: EKVX; assay: Growth inhibition of human EKVX cells at 10 uM relative to control; assay type: functional; conditions: values are per cent of control; procedure, shortened: as §1
[26] = system: HOP-62; assay: Growth inhibition of human HOP62 cells at 10 uM relative to control; assay type: functional; conditions: values are per cent of control; procedure, shortened: as §1
[27] = system: HOP-92; assay: Growth inhibition of human HOP92 cells at 10 uM relative to control; assay type: functional; conditions: values are per cent of control; procedure, shortened: as §1
[28] = system: NCI-H226; assay: Growth inhibition of human NCI-H226 cells at 10 uM relative to control; assay type: functional; conditions: values are per cent of control; procedure, shortened: as §1
[29] = system: NCI-H23; assay: Growth inhibition of human NCI-H23 cells at 10 uM relative to control; assay type: functional; conditions: values are per cent of control; procedure, shortened: as §1
[30] = system: NCI-H322M; assay: Growth inhibition of human NCI-H322M cells at 10 uM relative to control; assay type: functional; conditions: values are per cent of control; procedure, shortened: as §1
[31] = system: NCI-H460; assay: Growth inhibition of human NCI-H460 cells at 10 uM relative to control; assay type: functional; conditions: values are per cent of control; procedure, shortened: as §1
[32] = system: NCI-H522; assay: Growth inhibition of human NCI-H522 cells at 10 uM relative to control; assay type: functional; conditions: values are per cent of control; procedure, shortened: as §1
[33] = system: COLO 205; assay: Growth inhibition of human COLO205 cells at 10 uM relative to control; assay type: functional; conditions: values are per cent of control; procedure, shortened: as §1
[34] = system: HCC 2998; assay: Growth inhibition of human HCC2998 cells at 10 uM relative to control; assay type: functional; conditions: values are per cent of control; procedure, shortened: as §1

O=C(/C=C/c1cn(C/C=C/c2ccccc2)nn1)NO
growth, % of control at 10 µM [1]: -51.7% | growth, % of control at 10 µM [2]: -15% | growth, % of control at 10 µM [3]: -79% | growth, % of control at 10 µM [4]: -32.1% | growth, % of control at 10 µM [5]: -71.2% | growth, % of control at 10 µM [6]: -28.7% | growth, % of control at 10 µM [7]: 11% | growth, % of control at 10 µM [8]: -0.08% | growth, % of control at 10 µM [9]: -55.5% | growth, % of control at 10 µM [10]: 5.16% | growth, % of control at 10 µM [11]: -12.4% | growth, % of control at 10 µM [12]: 16.7% | growth, % of control at 10 µM [13]: -89.9% | growth percent at 10 µM [14]: 8% | inhibition at 10 µM [15]: 1% | inhibition at 10 µM [16]: -6% | growth percent at 10 µM [17]: -20% | inhibition at 10 µM [18]: -43% | inhibition at 10 µM [19]: -18% | GI50 [20]: < 10 nM | GI50 [21]: 495 nM | inhibition at 10 µM [22]: 1% | IC50 [23]: 104 nM | growth, % of control at 10 µM [24]: -8.94% | growth, % of control at 10 µM [25]: 23.7% | growth, % of control at 10 µM [26]: -31.7% | growth, % of control at 10 µM [27]: -42% | growth, % of control at 10 µM [28]: 23.7% | growth, % of control at 10 µM [29]: 21.4% | growth, % of control at 10 µM [30]: 9.59% | growth, % of control at 10 µM [31]: 7.36% | growth, % of control at 10 µM [32]: 8.32% | growth, % of control at 10 µM [33]: -75.7% | growth, % of control at 10 µM [34]: -1.33%
